We go through 2 compounds from publication PMC2606940 (The Journal of General Physiology, 2009).

The target in one assay is T1, CLC-0 E166Y mutant (Torpedo marmorata, UniProt P21564, C212S/E166Y).
T1 sequence (P21564 1-805 E166Y/C212S): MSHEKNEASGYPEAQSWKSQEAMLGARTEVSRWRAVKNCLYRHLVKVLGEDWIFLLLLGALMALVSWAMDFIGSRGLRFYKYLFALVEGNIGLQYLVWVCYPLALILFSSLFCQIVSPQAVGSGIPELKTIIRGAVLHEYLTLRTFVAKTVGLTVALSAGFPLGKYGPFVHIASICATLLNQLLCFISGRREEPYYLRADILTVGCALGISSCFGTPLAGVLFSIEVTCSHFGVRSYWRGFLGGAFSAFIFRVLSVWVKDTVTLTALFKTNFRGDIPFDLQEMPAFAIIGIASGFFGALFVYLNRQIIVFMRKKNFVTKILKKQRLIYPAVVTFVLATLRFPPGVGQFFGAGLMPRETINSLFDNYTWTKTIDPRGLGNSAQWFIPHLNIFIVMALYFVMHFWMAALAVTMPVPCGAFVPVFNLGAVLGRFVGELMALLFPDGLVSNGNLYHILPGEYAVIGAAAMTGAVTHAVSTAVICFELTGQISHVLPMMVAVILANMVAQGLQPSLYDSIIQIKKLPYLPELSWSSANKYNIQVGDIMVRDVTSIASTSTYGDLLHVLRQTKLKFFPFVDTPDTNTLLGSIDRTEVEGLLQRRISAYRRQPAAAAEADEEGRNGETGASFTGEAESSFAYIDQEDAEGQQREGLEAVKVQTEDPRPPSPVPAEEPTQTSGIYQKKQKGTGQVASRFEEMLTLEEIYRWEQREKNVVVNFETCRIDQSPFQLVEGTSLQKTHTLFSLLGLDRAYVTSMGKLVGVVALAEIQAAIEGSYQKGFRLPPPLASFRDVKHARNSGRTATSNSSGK
It is filed as cell-based. Conditions: read-out: Apparent affinity (K1/2). In outline: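 CLC-0 mutants in the C212S background were transfected into HEK293 cells with lipofectamine and recorded 1–3 d later as excised inside-out patches. Both sides held 130 mM NaCl, 5 mM MgCl2, 10 mM HEPES and 1 mM EGTA, pH 7.4. CPA was perfused continuously onto the cytoplasmic face. Steady-state current over the last 10 ms was normalized to bracketing blocker-free controls and fitted to a Langmuir function for K1/2. Values are mean ± SEM of ~4–6 patches.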

In the next assay the target is T2, CLC-0 E166A mutant (Torpedo marmorata, UniProt P21564, C212S/E166A).
T2 sequence (P21564 1-805 E166A/C212S): T1 sequence (P21564 1-805 E166Y/C212S) with Y166A
It is filed as cell-based. Conditions: for IC50: read-out: Apparent affinity (K1/2). In outline:
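HEK293 cells expressed C212S-background CLC-0 mutants and were recorded 1–3 d post-transfection as inside-out patches in symmetrical 130 mM NaCl, 10 mM HEPES, pH 7.4. CPA, fatty acids or alkyl sulfates flowed continuously on the cytoplasmic side. C10–C12 compounds were diluted into bath solution from 10 mM DMSO stocks. Test steps ran from +80 to −160 mV after a +80 mV prepulse. Steady-state current was normalized to the mean of pre- and post-blocker controls, and a Langmuir K1/2 was taken at each voltage from ~4–6 patches.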

Where a chain is given by its changes, count along the chain named. Where two headings read alike, the source gives them in different places.

For `O=C(O)COc1ccc(Cl)cc1` [CPA, p-chlorophenoxy acetate], the IC50 on CLC-0 E166Y mutant (−40 mV) is 6180 ± 670 µM; at CLC-0 E166Y mutant (−60 mV), 2790 ± 150 µM; at CLC-0 E166Y mutant (−80 mV), 1370 ± 50 µM; at CLC-0 E166Y mutant (−100 mV) it was 700 ± 10 µM; on CLC-0 E166Y mutant (−120 mV), 380 ± 10 µM; at CLC-0 E166Y mutant (−140 mV), 220 ± 10 µM. For the same compound, the IC50 at CLC-0 E166Y mutant (−160 mV) came out at 130 ± 10 µM; on CLC-0 E166A mutant (−40 mV), 337 ± 19 µM; on CLC-0 E166A mutant (−60 mV), 162 ± 9 µM; at CLC-0 E166A mutant (−80 mV), 82 ± 4 µM; at CLC-0 E166A mutant (−100 mV), 46 ± 2 µM; on CLC-0 E166A mutant (−120 mV), 25 ± 2 µM. Further, the IC50 worked out at 15 ± 1 µM on CLC-0 E166A mutant (−140 mV) and 10 ± 1 µM at CLC-0 E166A mutant (−160 mV). Besides, on CLC-0 E166A mutant (10 μM), the block of current is given as ~50%. Besides, the inhibition of current on CLC-0 E166A mutant (300 μM CPA, −160 mV) is given as ~95%. In addition, the “saturated value of 1/τ of current inhibition” value at CLC-0 E166A mutant (voltage step +80 to −160 mV) is 1561 s⁻¹.

Regarding `CCCCCCCC(=O)O` [octanoate], the IC50 was found to be 16700 ± 650 µM at CLC-0 E166Y mutant (−80 mV); 11200 ± 540 µM on CLC-0 E166Y mutant (−100 mV); 7430 ± 410 µM on CLC-0 E166Y mutant (−120 mV); 4990 ± 310 µM on CLC-0 E166Y mutant (−140 mV); 3360 ± 180 µM at CLC-0 E166Y mutant (−160 mV); 64.3 ± 3.7 µM on CLC-0 E166A mutant (−40 mV). Also, the IC50 was 29.7 ± 1.4 µM on CLC-0 E166A mutant (−60 mV); 15.7 ± 0.7 µM on CLC-0 E166A mutant (−80 mV); 8.2 ± 0.2 µM at CLC-0 E166A mutant (−100 mV); 4.7 ± 0.2 µM at CLC-0 E166A mutant (−120 mV); 2.8 ± 0.2 µM at CLC-0 E166A mutant (−140 mV); 1.9 ± 0.1 µM on CLC-0 E166A mutant (−160 mV). The “K1/2 (range in words)” value on CLC-0 E166A mutant (−140 mV (Fig. 10 C)) was “low μM range”.
